Test results: ChEMBL document CHEMBL2046289, “Novel 2-(2-(benzylthio)-1H-benzo[d]imidazol-1-yl)acetic acids: discovery and hit-to-lead evolution of a selective CRTh2 receptor antagonist chemotype” (Bioorg Med Chem Lett, 2012)
Values after ≈ are worked out from the molar mass of the structure shown.

Key:
[1] = molecular target: T1, Prostaglandin D2 receptor 2 (Homo sapiens, UniProt Q9Y5Y4); test: Displacement of [3H]-PGD2 from human CRTh2 receptor expressed in HEK293 cells; type: cell-based
T1 sequence (Q9Y5Y4 whole entry): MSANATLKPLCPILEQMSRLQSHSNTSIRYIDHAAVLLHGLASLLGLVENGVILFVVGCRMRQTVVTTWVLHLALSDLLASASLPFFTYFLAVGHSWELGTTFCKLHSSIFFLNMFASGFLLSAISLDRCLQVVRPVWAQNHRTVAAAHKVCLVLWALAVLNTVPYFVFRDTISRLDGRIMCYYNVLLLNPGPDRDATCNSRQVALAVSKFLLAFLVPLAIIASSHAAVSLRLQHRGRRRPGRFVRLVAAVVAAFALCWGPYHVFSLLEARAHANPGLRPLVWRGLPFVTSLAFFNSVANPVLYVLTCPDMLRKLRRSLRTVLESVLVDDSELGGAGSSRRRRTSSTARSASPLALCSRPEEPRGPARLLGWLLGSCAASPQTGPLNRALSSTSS

[2] = molecular target: T1, Prostaglandin D2 receptor 2; test: Antagonist activity at human CRTh2 receptor expressed in HEK293 cells assessed as inhibition of PGD2-induced calcium flux by FLIPR assay; type: functional, cell-based
[3] = molecular target: T1, Prostaglandin D2 receptor 2; test: Displacement of [3H]-PGD2 from human CRTh2 receptor expressed in HEK293 cells in presence of 0.5% human serum albumin; type: cell-based
[4] = molecular target: T2, Prostaglandin D2 receptor (Homo sapiens, UniProt Q13258); test: Displacement of [3H]-PGD2 from human DP1 receptor expressed in CHO cells; type: cell-based
T2 sequence (Q13258 whole entry): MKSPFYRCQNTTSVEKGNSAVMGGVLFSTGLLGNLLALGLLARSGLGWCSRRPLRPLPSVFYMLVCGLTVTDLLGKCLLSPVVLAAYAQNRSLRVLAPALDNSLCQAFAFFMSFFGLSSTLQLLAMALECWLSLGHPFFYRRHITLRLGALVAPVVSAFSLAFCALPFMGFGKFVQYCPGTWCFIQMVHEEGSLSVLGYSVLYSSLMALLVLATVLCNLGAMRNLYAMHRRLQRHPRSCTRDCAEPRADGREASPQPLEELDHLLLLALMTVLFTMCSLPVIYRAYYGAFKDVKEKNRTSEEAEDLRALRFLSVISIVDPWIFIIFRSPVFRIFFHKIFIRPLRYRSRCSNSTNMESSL

Thromboxane A2 receptor = molecular target: T3, Thromboxane A2 receptor (Homo sapiens, UniProt P21731); test: Antagonist activity at human TP receptor by FLIPR assay; type: functional
T3 sequence (P21731 whole entry): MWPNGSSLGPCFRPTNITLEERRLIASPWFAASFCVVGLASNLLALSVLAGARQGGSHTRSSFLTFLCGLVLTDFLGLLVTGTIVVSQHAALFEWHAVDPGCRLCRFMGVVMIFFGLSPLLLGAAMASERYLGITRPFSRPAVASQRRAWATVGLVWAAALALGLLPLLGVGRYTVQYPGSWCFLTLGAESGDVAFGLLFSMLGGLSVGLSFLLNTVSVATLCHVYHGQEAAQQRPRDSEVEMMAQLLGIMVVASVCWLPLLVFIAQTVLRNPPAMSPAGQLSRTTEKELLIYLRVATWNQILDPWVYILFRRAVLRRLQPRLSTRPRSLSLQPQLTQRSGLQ

[5] = Lipophilicity, log D of the compound at pH 7.4; type: physicochemical; conditions: buffer
[6] = Solubility of the compound in 0.1 M HCl; type: physicochemical; conditions: buffer
[7] = Solubility of the compound in phosphate buffer at pH 7; type: physicochemical
[8] = Solubility of the compound in Tris buffer at pH 9; type: physicochemical
[9] = Stability of the compound in simulated gastric fluid assessed as compound remaining after 1 hr; type: physicochemical; conditions: read-out: Stability
In short: (§1)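 Compound incubated in simulated gastric fluid for 1 h or simulated intestinal fluid for 4 h; unchanged parent recovered quantified by LC-MS, expressed as % parent remaining.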

[10] = Stability of the compound in simulated intestinal fluid assessed as compound remaining after 4 hrs; type: physicochemical; conditions: read-out: Stability; in short: as §1
[11] = Metabolic stability of the compound in human plasma assessed as compound remaining after 4 hrs; type: ADME, cell-free; conditions: read-out: Stability
[12] = Intrinsic clearance in rat liver microsomes assessed per mg protein; type: ADME, Microsome; conditions: read-out: CLH
[13] = Intrinsic clearance in rat hepatocytes assessed per 10^6 cells; type: ADME, cell-based, Hepatocyte; conditions: read-out: CLH
Cytochrome P450 2D6 = Cytochrome P450 2D6 (Homo sapiens, UniProt P10635); test: Inhibition of CYP2D6; type: ADME
Cytochrome P450 3A4 [14] = molecular target: T4, Cytochrome P450 3A4 (Homo sapiens, UniProt P08684); test: Inhibition of CYP3A4 using midazolam as substrate; type: ADME
Cytochrome P450 3A4 [15] = molecular target: T4, Cytochrome P450 3A4; test: Inhibition of CYP3A4 using testosterone as substrate; type: ADME
Cytochrome P450 2C9 = Cytochrome P450 2C9 (Homo sapiens, UniProt P11712); test: Inhibition of CYP2C9; type: ADME
[16] = AUC in Wistar rat at 10 mg/kg, po; type: ADME, organism-based; set-up: dose 10 mg/kg, route oral; conditions: plasma
In short: (§2)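 Male Wistar rats, 3 animals per experiment; intravenous dose 1 mg/kg and oral dose 10 mg/kg, each given as a solution.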

[17] = Clearance in Wistar rat at 1 mg/kg, iv and 10 mg/kg, po; type: ADME, organism-based; conditions: in vivo; in short: as §2
[18] = Volume of distribution at steady state in Wistar rat at 1 mg/kg, iv and 10 mg/kg, po; type: ADME, organism-based; conditions: in vivo, read-out: Vdss; in short: as §2
[19] = Half life in Wistar rat at 1 mg/kg, iv and 10 mg/kg, po; type: ADME, organism-based; conditions: in vivo; in short: as §2
[20] = Oral bioavailability in Wistar rat at 10 mg/kg; type: ADME, organism-based; conditions: in vivo; in short: as §2
[21] = Intrinsic clearance in human liver microsomes assessed per mg protein; type: ADME, Microsome; conditions: read-out: CLH

Chain of Cytochrome P450 2D6 (P10635 whole entry): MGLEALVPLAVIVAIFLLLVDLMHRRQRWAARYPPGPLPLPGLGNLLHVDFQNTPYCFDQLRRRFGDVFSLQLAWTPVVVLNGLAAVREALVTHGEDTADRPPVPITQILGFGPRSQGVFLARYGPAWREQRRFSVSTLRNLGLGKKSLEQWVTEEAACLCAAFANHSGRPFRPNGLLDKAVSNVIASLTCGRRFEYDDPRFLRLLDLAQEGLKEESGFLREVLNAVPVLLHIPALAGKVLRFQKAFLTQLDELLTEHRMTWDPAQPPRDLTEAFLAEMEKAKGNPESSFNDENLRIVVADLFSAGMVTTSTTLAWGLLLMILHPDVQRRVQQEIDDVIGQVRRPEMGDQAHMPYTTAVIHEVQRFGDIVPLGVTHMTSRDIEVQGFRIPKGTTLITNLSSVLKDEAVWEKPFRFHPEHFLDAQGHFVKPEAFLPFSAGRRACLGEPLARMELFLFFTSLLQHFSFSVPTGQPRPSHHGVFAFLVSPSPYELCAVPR
T4 sequence (P08684 whole entry): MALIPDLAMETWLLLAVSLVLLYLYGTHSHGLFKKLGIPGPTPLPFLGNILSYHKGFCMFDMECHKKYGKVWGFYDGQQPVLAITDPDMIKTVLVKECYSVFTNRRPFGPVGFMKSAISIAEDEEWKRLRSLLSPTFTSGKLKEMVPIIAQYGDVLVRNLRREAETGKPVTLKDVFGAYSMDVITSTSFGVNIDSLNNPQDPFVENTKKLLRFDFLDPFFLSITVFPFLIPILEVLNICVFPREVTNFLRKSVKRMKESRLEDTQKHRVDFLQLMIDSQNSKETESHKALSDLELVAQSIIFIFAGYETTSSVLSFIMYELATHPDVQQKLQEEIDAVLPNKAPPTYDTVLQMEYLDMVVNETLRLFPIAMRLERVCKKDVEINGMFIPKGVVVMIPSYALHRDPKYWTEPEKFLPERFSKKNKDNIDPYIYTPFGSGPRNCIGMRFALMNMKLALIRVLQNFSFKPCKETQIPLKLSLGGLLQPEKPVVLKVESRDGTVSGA
Chain of Cytochrome P450 2C9 (P11712 whole entry): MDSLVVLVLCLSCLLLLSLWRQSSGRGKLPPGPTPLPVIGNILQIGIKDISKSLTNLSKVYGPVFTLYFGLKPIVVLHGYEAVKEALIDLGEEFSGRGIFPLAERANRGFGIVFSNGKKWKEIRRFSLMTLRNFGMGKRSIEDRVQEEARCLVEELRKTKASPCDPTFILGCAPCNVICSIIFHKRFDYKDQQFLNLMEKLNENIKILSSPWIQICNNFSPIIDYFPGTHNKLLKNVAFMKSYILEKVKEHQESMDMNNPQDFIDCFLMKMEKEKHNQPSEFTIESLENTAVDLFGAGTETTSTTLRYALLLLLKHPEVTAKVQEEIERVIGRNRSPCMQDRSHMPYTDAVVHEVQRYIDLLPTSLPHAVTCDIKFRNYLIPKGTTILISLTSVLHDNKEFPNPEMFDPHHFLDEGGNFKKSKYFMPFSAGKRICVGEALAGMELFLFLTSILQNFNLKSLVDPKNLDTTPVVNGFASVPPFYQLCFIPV

An IC50 [1] of 0.008 µM, an IC50 [2] of 0.025 µM and an IC50 [3] of 0.002 µM were found for `COc1ccc(C(C)=O)cc1CSc1nc2ccccc2n1CC(=O)O` in this work. The IC50 [4] was greater than 10 µM, the IC50 (Thromboxane A2 receptor) was greater than 25 µM and the logD [5] was -1.1. The solubility [6] was 575 µg/mL (≈ 1550 µM), the solubility [7] was 602 µg/mL (≈ 1630 µM) and the solubility [8] was 583 µg/mL (≈ 1570 µM). For the same compound, the remaining at 1 h [9] was 92%, the remaining at 4 h [10] was 100% and the remaining at 4 h [11] was 100%. It also gave a microsomal CLint [12] of 17 µL/min/mg, a hepatocyte CLint [13] of 10 µL/min/1e6 cells and an IC50 (Cytochrome P450 2D6) greater than 50 µM. It also gave an IC50 (Cytochrome P450 3A4 [14]) of 37 µM, an IC50 (Cytochrome P450 3A4 [15]) greater than 50 µM and an IC50 (Cytochrome P450 2C9) of 24 µM. It also gave an AUC [16] of 2360 ng·h/mL, a clearance [17] of 20 mL/min/kg and a Vd [18] of 1.1 L/kg. The half-life [19] was 2.5 h and the bioavailability [20] was 27%.
An IC50 [1] of 0.002 µM, an IC50 [2] of 0.005 µM and an IC50 [3] of 0.014 µM were found for `COc1ccc(C(C)=O)cc1CSc1nc2cc(F)ccc2n1CC(=O)O` in this work. It also gave an IC50 [4] greater than 10 µM, an IC50 (Thromboxane A2 receptor) greater than 25 µM and a logD [5] of -0.8. It also gave a solubility [6] of 484 µg/mL (≈ 1250 µM), a solubility [7] of 399 µg/mL (≈ 1030 µM) and a solubility [8] of 583 µg/mL (≈ 1500 µM). The remaining at 1 h [9] was 95%, the remaining at 4 h [10] was 100% and the remaining at 4 h [11] was 100%. The microsomal CLint [12] was 60 µL/min/mg, the microsomal CLint [21] was 13 µL/min/mg and the hepatocyte CLint [13] was 20 µL/min/1e6 cells. It also gave an IC50 (Cytochrome P450 2D6) greater than 50 µM, an IC50 (Cytochrome P450 3A4 [14]) of 10 µM and an IC50 (Cytochrome P450 3A4 [15]) of 15 µM. It also gave an IC50 (Cytochrome P450 2C9) greater than 50 µM, an AUC [16] of 919 ng·h/mL and a clearance [17] of 36 mL/min/kg. The Vd [18] was 1.2 L/kg, the half-life [19] was 0.9 h and the bioavailability [20] was 19%.
An IC50 [1] of 0.016 µM, an IC50 [2] of 0.015 µM and an IC50 [3] of 0.081 µM were found for `CCCCNC(=O)c1ccc(OC)c(CSc2nc3cc(F)ccc3n2CC(=O)O)c1` in this work. For the same compound, the IC50 [4] was greater than 10 µM, the logD [5] was 0.1 and the solubility [6] was 670 µg/mL (≈ 1500 µM). It also gave a solubility [7] of 719 µg/mL (≈ 1610 µM), a solubility [8] greater than 750 µg/mL and a remaining at 1 h [9] of 94%. The remaining at 4 h [10] was 78%, the remaining at 4 h [11] was 100% and the microsomal CLint [12] was 60 µL/min/mg. The microsomal CLint [21] was 7 µL/min/mg, the hepatocyte CLint [13] was 6 µL/min/1e6 cells and the IC50 (Cytochrome P450 2D6) was greater than 50 µM. It also gave an IC50 (Cytochrome P450 3A4 [14]) of 4 µM, an IC50 (Cytochrome P450 3A4 [15]) of 7 µM and an IC50 (Cytochrome P450 2C9) of 6 µM.
An IC50 [1] of 0.003 µM, an IC50 [3] of 0.008 µM and an IC50 [4] greater than 10 µM were found for `COc1ccc(C(=O)N2CCc3ccccc32)cc1CSc1nc2cc(F)ccc2n1CC(=O)O` in this work. For the same compound, the logD [5] was 0.3, the solubility [6] was 158 µg/mL (≈ 321 µM) and the solubility [7] was 812 µg/mL (≈ 1650 µM). For the same compound, the solubility [8] was 789 µg/mL (≈ 1610 µM), the remaining at 1 h [9] was 100% and the remaining at 4 h [10] was 100%. The remaining at 4 h [11] was 93%, the microsomal CLint [12] was 91 µL/min/mg and the microsomal CLint [21] was 2 µL/min/mg. It also gave a hepatocyte CLint [13] of 12 µL/min/1e6 cells, an IC50 (Cytochrome P450 2D6) greater than 50 µM and an IC50 (Cytochrome P450 3A4 [14]) of 5 µM. The IC50 (Cytochrome P450 3A4 [15]) was 13 µM and the IC50 (Cytochrome P450 2C9) was 28 µM.
